For one data set, the system named is SH-SY5Y cells. The data set can be described thus: Concentration screening for nontoxic concentration. In kind it is cell-based, human. As to conditions: 24 h, MTT. An outline of the steps: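 SH-SY5Y human neuroblastoma cells grown in DMEM with 10% heat-inactivated FCS, penicillin and streptomycin at 37 °C in 5% CO2. Plated at 0.12 × 10^6 cells/ml. Test compound from 25 mM DMSO stock, screened at 5 to 30 μM. MTT (0.5 mg/ml) for 3 h at 37 °C; formazan dissolved in 0.04 M HCl/isopropanol and read at 570 nm. Expressed as % of untreated cells.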

The conditions of data set [1]: read-out: DPPH radical scavenging EC50, cited from earlier work. In general terms: The DPPH test is a chemical assay of radical scavenging.
In data set [2] the target is T1, Aβ1–42 (Homo sapiens, UniProt P05067). The data set can be described thus: Inhibition of Cu. It counts as biochemical. As to conditions: read-out: Inhibition of Aβ aggregation in the presence of copper(II). Put shortly:
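Aβ1–42 pretreated with HFIP, held as stock in CH3CN/Na2CO3/NaOH, then diluted to 40 μM in 0.215 M phosphate, pH 8.0. Incubated 24 h at 37 °C with or without test compound (80 μM), with CuCl2 (40 μM) for the Cu(II) condition. ThT (5 μM, glycine–NaOH pH 8.5) fluorescence read at 446/485 nm, corrected for peptide-free blanks. % inhibition taken versus no compound; mean ± SEM of duplicates from two experiments.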

A short description of data set [3]: Antioxidant activity, DPPH radical scavenging. As to conditions: read-out: DPPH radical scavenging EC50. Put shortly:
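DPPH at 0.002% in methanol mixed with the test compound in methanol at five concentrations. Incubated 30 min at RT, protected from light. Absorbance read at 517 nm against a methanol blank. %AA = 100×(A_DPPH − A_sol)/A_DPPH. Run in duplicate. EC50 taken from a plot of antioxidant activity against compound concentration.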

The conditions of data set [4]: physiological pH, CL/CM=10, CM=1 μM; cited from earlier work.
The target in data set [5] is T1, Aβ1–42. Particulars: cited from earlier work.
Data set [6] concerns the target T1, Aβ1–42. Description: TEM imaging of Aβ1–42 aggregation. Put shortly:
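Aβ1–42 film dissolved by sonication in CH3CN/NaCl/NH4OH and diluted in 50 mM HEPES, pH 6.6. Mixed with test compound, with or without CuCl2, and incubated 24 h at 37 °C with gentle shaking. Sample applied to formvar/carbon Cu grids for 2 min at RT, washed with water and stained with 1% uranyl acetate for 1 min. Imaged at 200 kV, 10000–20000×.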

Where two headings read alike, the source gives them in different places. Bounds are passed on as bounds.

T1 sequence (P05067 672-713): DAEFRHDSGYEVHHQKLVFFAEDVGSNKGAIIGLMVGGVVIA

In the data set with SH-SY5Y cells, `COc1cccc2cc(C(=O)NCC3CCN(Cc4ccccc4)CC3)oc12` [Compound 6, N-((1-benzylpiperidin-4-yl)methyl)-7-methoxy-benzofuran-2-carboxamide] returned a Highest nontoxic concentration of 20 µM. `O=C(NCCN1CCN(Cc2ccccc2)CC1)c1cc2ccccc2o1` [Compound 5, N-(2-(4-benzylpiperazin-1-yl)ethyl)benzofuran-2-carboxamide] showed a Highest nontoxic concentration in the data set on SH-SY5Y cells of 30 µM. In general, EC50 refers to the concentration giving half of the maximal effect. `Cc1c(C)c2c(c(C)c1O)CCC(C)(C(=O)O)O2` (stereo not drawn) [Trolox]: in data set [1] (same experimental method), the EC50 was 15 µM.

As for `Nc1c2c(nc3ccccc13)CCCC2` [Tacrine, tacrine], the EC50 in data set [1] is more than 1000 µM. As for `O=C(NCC1CCN(Cc2ccccc2)CC1)c1cc2ccccc2o1` [Compound 4, N-((1-benzylpiperidin-4-yl)methyl)benzofuran-2-carboxamide], the Highest nontoxic concentration with SH-SY5Y cells turned out to be 30 µM. The inhibition is the percentage by which the read-out fell short of the control. `O=C(NCCN1CCN(Cc2ccccc2)CC1)c1cc2cccc(O)c2o1` [Compound 3, N-(2-(4-benzylpiperazin-1-yl)ethyl)-7-hydroxybenzofuran-2-carboxamide]: at Aβ1–42 [2], the inhibition was determined as 35.5%.

For `O=C(NCCN1CCN(Cc2ccccc2)CC1)c1ccc2[nH]c(-c3ccccc3O)nc2c1` [Compound 2, N-(2-(4-benzylpiperazin-1-yl)ethyl)-2-(2-hydroxyphenyl)-1H-benzo[d]imidazole-5-carboxamide], the EC50 in data set [3] was 594 ± 4 µM. Moreover, in the data set on SH-SY5Y cells, the Highest nontoxic concentration amounted to 5 µM. Moreover, in data set [4], the pCu was 11.4. The “Aβ aggregates seen by TEM” value on Aβ1–42 [5] (absence of copper) is listed as “a reduction of Aβ aggregates was also observed”; at Aβ1–42 [5] (presence of copper) it was “reduction of Aβ aggregates”. `COc1cccc2cc(C(=O)NCCN3CCN(Cc4ccccc4)CC3)oc12` [Compound 7, N-(2-(4-benzylpiperazin-1-yl)ethyl)-7-methoxybenzofuran-2-carboxamide] displayed a Highest nontoxic concentration in the data set on SH-SY5Y cells of 30 µM. Consider `O=C(NCC1CCN(Cc2ccccc2)CC1)c1ccc2[nH]c(-c3ccccc3O)nc2c1` [Compound 1, N-((1-benzylpiperidin-4-yl)methyl)-2-(2-hydroxyphenyl)-1H-benzo[d]imidazole-5-carboxamide], for which the Highest nontoxic concentration in the data set on SH-SY5Y cells came to 2.5 µM. Besides, the results for the “Aβ aggregates seen by TEM” value at Aβ1–42 [6] (absence of copper) and on Aβ1–42 [6] (presence of copper) were “quite sparse” and “reduction of Aβ aggregates”, respectively.

Values taken from article PMC6127844 (Journal of Enzyme Inhibition and Medicinal Chemistry, 2018).
